Test results: ChEMBL document CHEMBL1125337, “Synthesis and antibacterial activity of a series of basic amides of teicoplanin and deglucoteicoplanin with polyamines” (J Med Chem, 1992)
≈ marks a conversion by molar mass, not a printed value.

Columns and labels:
[1] = test system: Staphylococcus epidermidis; test: Minimum inhibitory concentration against Staphylococcus epidermidis ATCC 12228; format: functional
How it was run: (§1)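 MIC (µg/mL) by microbroth dilution in Iso-Sensitest broth; final inoculum 10^4 cfu/mL; 24 h at 37 °C in air.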

[2] = test system: Staphylococcus haemolyticus; test: Minimum inhibitory concentration against Staphylococcus haemolyticus L 602; format: functional; how it was run: as §1
[3] = test system: Streptococcus pneumoniae; test: Minimum inhibitory concentration against Streptococcus pneumoniae L 44; format: functional
How it was run: (§2)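 MIC (µg/mL) by microbroth dilution in Todd-Hewitt broth, final inoculum 10^4 cfu/mL, incubated 24 h at 37 °C in air.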

[4] = Association constant to Ac2-L-Lys-D-Ala-D-Ala determined at pH 9; Value ranges from 5E4-7.5E4
[5] = test system: Escherichia coli; test: Minimum inhibitory concentration against Escherichia coli L 47; format: functional; how it was run: as §1
[6] = test system: Proteus vulgaris; test: Minimum inhibitory concentration against Proteus vulgaris ATCC 881; format: functional; how it was run: as §1
[7] = test system: Enterococcus faecalis; test: Minimum inhibitory concentration against Enterococcus faecalis ATCC 7080; format: functional
How it was run: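 Microbroth dilution MIC (µg/mL), final inoculum 10^4 cfu/mL, incubated 24 h at 37 °C in air.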

[8] = test system: Staphylococcus aureus; test: Minimum inhibitory concentration against Staphylococcus aureus L 165; format: functional; how it was run: as §1
[9] = test system: Streptococcus pyogenes; test: Efficacy of compound administered subcutaneously against Streptococcus pyogenes L 49 Septicemia in mouse; format: functional; details: sc
How it was run: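 Mice were infected intraperitoneally with about 10^5 Strep. pyogenes L 49 cells, about 100 times the 50% lethal dose. Groups of 5–8 mice were treated once right after challenge, by the route stated in the line. ED50 (mg/kg) was derived from percentage survival at each dose on day 7 (Spearman-Kärber).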

[10] = test system: Pseudomonas aeruginosa; test: Minimum inhibitory concentration against Pseudomonas aeruginosa ATCC 10145; format: functional; how it was run: as §1
[11] = test system: Streptococcus pyogenes; test: Minimum inhibitory concentration against Streptococcus pyogenes L 49; format: functional; how it was run: as §2
[12] = test system: Streptococcus pyogenes; test: Minimum inhibitory concentration of compound was determined against Streptococcus pyogenes L 49 in mouse; format: functional
[13] = test system: Klebsiella pneumoniae; test: Minimum inhibitory concentration of compound was determined against Klebsiella pneumoniae L 1499; format: functional; how it was run: as §1
[14] = test system: Shigella dysenteriae; test: Minimum inhibitory concentration of compound was determined against Shigella dysentariae L155; format: functional
[15] = test system: Salmonella typhimurium; test: Minimum inhibitory concentration of compound was determined against Salmonella Typhimurium L 35; format: functional, Salmonella enterica subsp. enterica serovar Typhimurium; details: Salmonella enterica; how it was run: as §1
[16] = test system: Pseudomonas aeruginosa; test: Minimum inhibitory concentration of compound was determined against Pseudomonas aeruginosa L 1498; format: functional; how it was run: as §1
[17] = test system: Bacteroides fragilis; test: Minimum inhibitory concentration of compound was determined against Bacteroides fragilis L 1236; format: functional
How it was run: (§3)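 Microbroth dilution MIC (µg/mL) in Wilkins-Chalgren broth, final inoculum 10^5 cfu/mL, incubated 48 h in an anaerobic chamber.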

[18] = test system: Klebsiella pneumoniae; test: Minimum inhibitory concentration of compound was determined against Klebsiella pneumoniae L 1481; format: functional; how it was run: as §1
[19] = test system: Escherichia coli; test: Minimum inhibitory concentration of compound was determined against Escherichia coli L 1513; format: functional; how it was run: as §1
[20] = test system: Shigella sonnei; test: Minimum inhibitory concentration of compound was determined against Shigella sonnei L 363; format: functional; how it was run: as §1
[21] = test system: Proteus vulgaris; test: Minimum inhibitory concentration of compound was determined against Proteus vulgaris L 1539; format: functional; how it was run: as §1
[22] = test system: Proteus mirabilis; test: Minimum inhibitory concentration of compound was determined against Proteus mirabilis L 1157; format: functional; how it was run: as §1
[23] = test system: Serratia marcescens; test: Minimum inhibitory concentration of compound was determined against Serratia marcescens L 1506; format: functional; how it was run: as §1
[24] = test system: Enterobacter cloacae; test: Minimum inhibitory concentration of compound was determined against Enterobacter cloacae L 1485; format: functional; how it was run: as §1
[25] = test system: Escherichia coli; test: Minimum inhibitory concentration of compound was determined against Escherichia coli L 1572; format: functional; how it was run: as §1
[26] = test system: Pseudomonas aeruginosa; test: Minimum inhibitory concentration of compound was determined against Pseudomonas aeruginosa L 1533; format: functional; how it was run: as §1
[27] = test system: Escherichia coli; test: Efficacy of compound administered subcutaneously against Escherichia coli L 47 Septicemia in mouse; format: functional; details: sc
How it was run: (§4)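 Mouse septicemia from intraperitoneal injection of about 10^4 cells of E. coli L 47, about 100 times the 50% lethal dose. Groups of five to eight mice each got a single dose immediately after infection, by the route stated in the line. ED50 in mg/kg was calculated from percent survivors at each dose on day 7 (Spearman-Kärber).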

[28] = test system: Pseudomonas aeruginosa; test: Minimum inhibitory concentration of compound was determined against Pseudomonas aeruginosa L 1138; format: functional; how it was run: as §1
[29] = test system: Proteus mirabilis; test: Minimum inhibitory concentration of compound was determined against Proteus mirabilis L 1356; format: functional; how it was run: as §1
[30] = test system: Escherichia coli; test: Efficacy of compound administered intravenously against Escherichia coli L 47 Septicemia in mouse; format: functional; details: iv; how it was run: as §4
[31] = test system: Escherichia coli; test: Minimum inhibitory concentration of compound was determined against Escherichia coli L 1536; format: functional; how it was run: as §1
[32] = test system: Escherichia coli; test: Minimum inhibitory concentration of compound was determined against Escherichia coli L 1153; format: functional; how it was run: as §1
[33] = test system: Bacteroides fragilis; test: Minimum inhibitory concentration of compound was determined against Bacteroides fragilis L 1010; format: functional; how it was run: as §3
[34] = test system: Enterobacter cloacae; test: Minimum inhibitory concentration of compound was determined against Enterobacter cloacae L 1504; format: functional; how it was run: as §1
[35] = species on record: Mus musculus; test: Number of mouse survivors to that of treated with compound; 6 out of 8 survived; format: functional
[36] = test system: Escherichia coli; test: Minimum inhibitory concentration of compound was determined against Escherichia coli L 1347; format: functional; how it was run: as §1
[37] = test system: Serratia marcescens; test: Minimum inhibitory concentration of compound was determined against Serratia marcescens L 1488; format: functional; how it was run: as §1
[38] = test system: Escherichia coli; test: Minimum inhibitory concentration of compound was determined against Escherichia coli L 1484; format: functional; how it was run: as §1
[39] = test system: Pseudomonas aeruginosa; test: Minimum inhibitory concentration of compound was determined against Pseudomonas aeruginosa L 1348; format: functional; how it was run: as §1
[40] = test system: Bacteroides fragilis; test: Minimum inhibitory concentration of compound was determined against Bacteroides fragilis L 1011; format: functional; how it was run: as §3

Work on `NCCN(CCN)CCNC(=O)[C@H]1NC(=O)[C@H]2NC(=O)[C@H](NC(=O)[C@@H]3NC(=O)[C@H]4NC(=O)[C@@H](Cc5ccc(c(Cl)c5)Oc5cc3cc(c5O)Oc3ccc(cc3Cl)[C@H]2O)NC(=O)[C@H](N)c2ccc(O)c(c2)Oc2cc(O)cc4c2)c2ccc(O)c(c2)-c2c(O)cc(O)cc21` yielded an MIC [1] of 0.016 µg/mL (≈ 0.0121 µM), an MIC [2] of 0.063 µg/mL (≈ 0.0475 µM) and an MIC [3] of 0.125 µg/mL (≈ 0.0942 µM). The Ka [4] was 75000 M⁻¹, the MIC [5] was 1 µg/mL (≈ 0.753 µM) and the MIC [6] was 32 µg/mL (≈ 24.1 µM). It also gave an MIC [7] of 0.125 µg/mL (≈ 0.0942 µM), an MIC [8] of 0.063 µg/mL (≈ 0.0475 µM) and an ED50 [9] of 1.25 mg/kg. It also gave an MIC [10] of 8 µg/mL (≈ 6.03 µM), an MIC [11] of 0.063 µg/mL (≈ 0.0475 µM) and an MIC [12] of 0.06 µg/mL (≈ 0.0452 µM).

`NCCCCNCCCNC(=O)[C@H]1NC(=O)[C@H]2NC(=O)[C@H](NC(=O)[C@@H]3NC(=O)[C@H]4NC(=O)[C@@H](Cc5ccc(c(Cl)c5)Oc5cc3cc(c5O)Oc3ccc(cc3Cl)[C@H]2O)NC(=O)[C@H](N)c2ccc(O)c(c2)Oc2cc(O)cc4c2)c2ccc(O)c(c2)-c2c(O)cc(O)cc21` gave an MIC [1] of 0.063 µg/mL (≈ 0.0475 µM), an MIC [2] of 0.063 µg/mL (≈ 0.0475 µM) and an MIC [3] of 0.125 µg/mL (≈ 0.0943 µM). It also gave a Ka [4] of 75000 M⁻¹, an MIC [5] of 2 µg/mL (≈ 1.51 µM) and an MIC [6] of 32 µg/mL (≈ 24.1 µM). It also gave an MIC [7] of 0.125 µg/mL (≈ 0.0943 µM), an MIC [8] of 0.063 µg/mL (≈ 0.0475 µM) and an ED50 [9] of 0.31 mg/kg. It also gave an MIC [10] of 8 µg/mL (≈ 6.03 µM), an MIC [11] of 0.063 µg/mL (≈ 0.0475 µM) and an MIC [12] of 0.06 µg/mL (≈ 0.0452 µM).

In the case of `NCCCNCCCNCCCNC(=O)[C@H]1NC(=O)[C@H]2NC(=O)[C@H](NC(=O)[C@@H]3NC(=O)[C@H]4NC(=O)[C@@H](Cc5ccc(c(Cl)c5)Oc5cc3cc(c5O)Oc3ccc(cc3Cl)[C@H]2O)NC(=O)[C@H](N)c2ccc(O)c(c2)Oc2cc(O)cc4c2)c2ccc(O)c(c2)-c2c(O)cc(O)cc21`, the MIC [1] is reported as 0.016 µg/mL (≈ 0.0117 µM), the MIC [13] is reported as 8 µg/mL (≈ 5.84 µM) and the MIC [14] is reported as 1 µg/mL (≈ 0.73 µM). For the same compound, the MIC [15] was 4 µg/mL (≈ 2.92 µM), the MIC [16] was 64 µg/mL (≈ 46.7 µM) and the MIC [17] was 128 µg/mL (≈ 93.5 µM). The MIC [18] was 4 µg/mL (≈ 2.92 µM), the MIC [2] was 0.063 µg/mL (≈ 0.046 µM) and the MIC [3] was 0.125 µg/mL (≈ 0.0913 µM). It also gave an MIC [19] of 2 µg/mL (≈ 1.46 µM), an MIC [20] of 2 µg/mL (≈ 1.46 µM) and an MIC [21] of 32 µg/mL (≈ 23.4 µM). For the same compound, the MIC [22] was 128 µg/mL (≈ 93.5 µM), the MIC [23] was 8 µg/mL (≈ 5.84 µM) and the Ka [4] was 75000 M⁻¹. The MIC [24] was 4 µg/mL (≈ 2.92 µM), the MIC [25] was 2 µg/mL (≈ 1.46 µM) and the MIC [26] was 64 µg/mL (≈ 46.7 µM). The ED50 [27] was greater than 200 mg/kg, the MIC [5] was 0.5 µg/mL (≈ 0.365 µM) and the MIC [28] was 32 µg/mL (≈ 23.4 µM). The MIC [29] was 32 µg/mL (≈ 23.4 µM), the ED50 [30] was less than 40 mg/kg and the MIC [31] was 2 µg/mL (≈ 1.46 µM). The MIC [32] was 1 µg/mL (≈ 0.73 µM), the MIC [33] was 16 µg/mL (≈ 11.7 µM) and the MIC [6] was 64 µg/mL (≈ 46.7 µM). The MIC [34] was 8 µg/mL (≈ 5.84 µM), the MIC [7] was 0.25 µg/mL (≈ 0.183 µM) and the Survivors [35] was 6. The MIC [36] was 4 µg/mL (≈ 2.92 µM), the MIC [8] was 0.063 µg/mL (≈ 0.046 µM) and the MIC [37] was 8 µg/mL (≈ 5.84 µM). The MIC [38] was 2 µg/mL (≈ 1.46 µM), the MIC [39] was 4 µg/mL (≈ 2.92 µM) and the ED50 [9] was 0.72 mg/kg. For the same compound, the MIC [10] was 2 µg/mL (≈ 1.46 µM), the MIC [11] was 0.063 µg/mL (≈ 0.046 µM) and the MIC [12] was 0.06 µg/mL (≈ 0.0438 µM). For the same compound, the MIC [40] was 32 µg/mL (≈ 23.4 µM).

Work on `NCCCNCCNCCCNC(=O)[C@H]1NC(=O)[C@H]2NC(=O)[C@H](NC(=O)[C@@H]3NC(=O)[C@H]4NC(=O)[C@@H](Cc5ccc(c(Cl)c5)Oc5cc3cc(c5O)Oc3ccc(cc3Cl)[C@H]2O)NC(=O)[C@H](N)c2ccc(O)c(c2)Oc2cc(O)cc4c2)c2ccc(O)c(c2)-c2c(O)cc(O)cc21` yielded an MIC [1] of 0.063 µg/mL (≈ 0.0465 µM), an MIC [2] of 0.125 µg/mL (≈ 0.0922 µM) and an MIC [3] of 0.125 µg/mL (≈ 0.0922 µM). For the same compound, the Ka [4] was 75000 M⁻¹, the MIC [5] was 2 µg/mL (≈ 1.48 µM) and the MIC [6] was 64 µg/mL (≈ 47.2 µM). For the same compound, the MIC [7] was 0.125 µg/mL (≈ 0.0922 µM), the MIC [8] was 0.125 µg/mL (≈ 0.0922 µM) and the ED50 [9] was 2.87 mg/kg. The MIC [10] was 16 µg/mL (≈ 11.8 µM), the MIC [11] was 0.063 µg/mL (≈ 0.0465 µM) and the MIC [12] was 0.06 µg/mL (≈ 0.0443 µM).
